Screening data as filed in PubChem BioAssay.
Hits are enriched below; roughly 1.7% of the tested compounds scored in any of these assays.
SKN-1 inh: inhibitors of C. elegans SKN-1. 360,000 compounds, 0.49% hits. AID 624304. C. elegans VP596 Pgst-4::GFP/RFP ratio, acrylamide-induced, 24 h. inhibition, % at 21.8 µM;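 active = interference check ratio from 0.5 to 1.5 plus GFP to RFP signal ratio inhibition reaching or exceeding a fixed threshold, cut at about 30% in these data, passing the limit was not always enough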
eIF4H inh: inhibitors of RNA binding by human eIF4H; Q15056; eIF4H fluorescence polarization binding assay; inhibition, % at 35 µM; 290,000 compounds, 0.94% hits; AID 2012;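 also: calls also rest on retests at 20 µM and on dose response follow-up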
PABP FP inh: PABP-poly(A) binding inhibition; P11940; PABP-poly(A) RNA binding, fluorescence polarization; inhibition, % at 35 µM; 290,000 compounds, 1% hits;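 also: calls also rest on retests at 20 µM and on dose response follow-up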
MT1-MMP act inh: MT1-MMP (human) activation inhibition. P50281. HT1080 RFP-PRO-GFP cells, GFP/RFP ratio fluorescence, overnight; percent of plate control window, DMSO zero. GFP/RFP ratio change, % at 20 µM. 360,000 compounds, 0.061% hits. AID 651647;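 active = GFP/RFP ratio change of at least 30% with cell ATP level not reduced by more than half and red fluorescence within 50% of control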
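Assay system: HT1080 cells carrying an RFP-PRO-GFP reporter | Dosing: Single dose of 20 µM compound, 1% DMSO final | Incubation: Cells overnight before dosing, compound overnight, 37 °C, 5% CO2 | Evaluation: GFP/RFP fluorescence ratio | Control set: DMSO and RFP-L50D-GFP cell wells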
MLLE-PAM2 inh: blocks PAM2 peptide binding to the PABP1 MLLE domain; P11940; GST-MLLE / FITC-PAM2 fluorescence polarization; inhibition, % at 20 µM; 360,000 compounds, 0.36% hits; AID 588489; in the data active = inhibition above about 35%, passing the limit was not always enough
MT1-MMP act val: blocks activation of human MT1-MMP in validation testing | shares compounds with MT1-MMP act inh | HT1080 RFP-PRO-GFP cells, GFP and RFP fluorescence ratio, overnight | inhibition, % at 20 µM | 200 compounds, 10% hits;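 active = inhibition of at least 50% in the primary cell screen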
Hits are given with their value; 0 = inactive; ? = inconclusive; - = no result shown; + = active, no number. Unless noted, no rule for the calls is given here.

SMILES	SKN-1 inh	eIF4H inh	PABP FP inh	MT1-MMP act inh	MLLE-PAM2 inh	others
O=C(COC(=O)c1c(F)cccc1F)Nc1ccc2[nH]c(=O)[nH]c2c1	0	57	0	0	0
O=C1/C(=C\c2ccco2)NC(=S)N1c1ccccc1	0	0	64.9	0	0
Cc1ccc(S(=O)(=O)NCCC(=O)NCCc2ccc(S(N)(=O)=O)cc2)cc1C	0	-	-	0	0
Cc1ccnc(N2CCCC(C(=O)Nc3cccc(C)c3C)C2)n1 (stereo not given)	0	0	0	0	0
Cc1nc(NC(=S)NC(=O)c2cccs2)ccc1Br	0	0	0	0	0
O=C(N=Nc1c(O)[nH]c2ccc([N+](=O)[O-])cc12)c1ccccc1Cl	0	0	6.1	0	0
CCN1CCN(c2cc(N3CCN(C(=O)c4ccco4)CC3)c3c4c(onc24)-c2ccccc2C3=O)CC1	0	94	122	0	0
CCCCCCCCCCCCCCCC[N+](C)(C)CC	0	-	-	0	0
COc1ccc(N2CC(C(=O)Nc3ccncc3)CC2=O)cc1 (stereo not given)	0	0	0	0	0
O=C(COC(=O)CNC(=O)C1CCCCC1)Nc1ccccc1Cl	0	-	-	0	0
Cc1cccc(NC(=O)CN(CC2CCCO2)C(=O)c2cc3ccccc3o2)c1C (stereo not given)	0	-	-	0	0
CCNC(=S)N/N=C/c1cn(Cc2ccc(F)cc2)c2ccccc12	0	82	8.9	0	0
CCOc1ccc(/C=C2\NC(=S)NC2=O)cc1	0	0	0	0	0
O=C(COC(=O)c1ccccn1)NCc1cccs1	0	-	-	0	0
COc1ccccc1NS(=O)(=O)c1cc([N+](=O)[O-])ccc1N/N=C/c1sc(N2CCOCC2)nc1-c1ccccc1	0	70.7	+	0	0
CC1OC(Oc2c(-c3cc(O)c(O)c(O)c3)oc3cc(O)cc(O)c3c2=O)C(O)C(O)C1O (stereo not given)	0	0	0	0	0
Cc1ccccc1NC(=S)NNc1ncc(C(F)(F)F)cc1Cl	0	0	0	0	0
CCCCC(CC)Cn1c(N)c(C#N)c2nc3ccccc3nc21 (stereo not given)	0	68	64	0	0
Cc1ccc(-c2ccc(/C=N/N3C(=O)C4C5C=CC(CC5)C4C3=O)o2)c([N+](=O)[O-])c1 (stereo not given)	0	53	58	0	0
CCCCCC(=O)Nc1cccc(C2=NOC3(C2)C[C@H](C(N)=O)N(C(=O)CC#N)C3)c1 (stereo not given in full)	-	0	67	-	-
COc1cc(OC)c(C(=O)Nc2ccc(C(=O)c3ccccc3)cc2)cc1OC	0	0	0	0	0
Cn1c(CCC(=O)O)nc2cc(S(=O)(=O)N3CCCC3)ccc21	0	-	-	0	0
Nc1nc(-c2ccc(Cl)cc2)c(N=Nc2ccc(S(=O)(=O)N3CCOCC3)cc2)s1	0	0	0	57	0	MT1-MMP act val=55
CCOc1ccc(NC(=S)NC(=O)c2cccnc2)c([N+](=O)[O-])c1	0	0	0	0	44
Brc1ccc(-c2cn3ccccc3n2)cc1	0	0	0	0	0
SMILES	SKN-1 inh	eIF4H inh	PABP FP inh	MT1-MMP act inh	MLLE-PAM2 inh	others
CN(C)CC(O)c1ccc(C=Cc2ccc(Cl)cc2)cc1 (stereo not given)	53	-	-	0	0
S=c1[nH]nc(-c2cc(-c3ccccc3)n[nH]2)n1/N=C/C=C/c1ccco1	0	102	62	0	0
N#Cc1ccccc1	0	-	-	0	0
C/C(CC(=O)Nc1ccc([N+](=O)[O-])cc1)=N\NC(=O)c1ccccc1O	0	82	0	0	0
CSc1ccc(C(=O)C2CCCN(C(=O)c3ccc4c(c3)no[n+]4[O-])C2)cc1 (stereo not given)	0	0	0	0	0
Cc1ccc(OCC(=O)N[C@@H](C)c2nnc3ccccn23)cc1C	0	0	0	0	0
O=C(CNC(=O)c1ccc(-c2ccccc2)cc1)Nc1cccc(CO)c1	0	-	-	0	0
COC(=O)c1ccc(OC(=O)/C=C/c2ccco2)cc1	0	0	0	0	0
Cc1ccc[n+](-c2[nH]c(=O)sc2/C=N/NC(=O)c2ccccc2[O-])c1	0	0	0	0	48
O=C1c2cccc3c([N+](=O)[O-])ccc(c23)C(=O)N1O	0	?	?	0	0
Cc1ccc(C)c(N2CCN(C(=O)c3ccc4nc(-c5ccco5)c(-c5ccco5)nc4c3)CC2)c1	0	86	0	0	0
CC1(C)c2ccccc2N2CCC(=O)NC21/C=C/c1ccco1 (stereo not given)	0	?	105	0	0
CCCCN(C(=O)CN1C(=O)C2CCCCC2C1=O)c1c(N)n(CCC)c(=O)[nH]c1=O (stereo not given)	0	-	-	0	0
S=C(NNc1cccc(Cl)c1)NC1CCCCC1	0	0	69.4	0	0
COC(=O)c1cn(NC(=O)C2COc3ccccc3O2)c(=O)c2ccccc12 (stereo not given)	36	0	0	-	0
Cc1cc2ccccc2n1CCNC(=O)C(C)Oc1ccccc1 (stereo not given)	0	?	0	38	0	MT1-MMP act val=0
C/C=C/C=C\C(=O)Nc1cccc(C2=NOC3(C2)C[C@H](C(N)=O)N(C(=O)CC#N)C3)c1 (stereo not given in full)	0	0	0	0	0
O=C1CC(NS(=O)(=O)c2cccnc2)CN1c1cccc(F)c1 (stereo not given)	0	-	-	0	0
CCCc1ccc(C#N)c(SC2CC(=O)N(c3ccc(OC)cc3)C2=O)n1 (stereo not given)	0	0	0	32	0	MT1-MMP act val=0
CC(C)[C@H](NS(=O)(=O)c1ccccc1)C(=O)OCc1cc([N+](=O)[O-])cc2c1OCOC2	0	-	-	0	0
C=CCN(C(=O)CNC(=O)c1ccco1)C(C(=O)NC1CCCCC1)c1cccnc1 (stereo not given)	0	0	0	0	0
C[C@@H]1CN([C@H](C)CO)C(=O)CCCn2cc(nn2)CO[C@H]1CN(C)C(=O)Nc1ccccc1	0	-	-	0	0
CC(=O)c1cccc(N(CC(=O)NC2CCCC2)C(=O)c2csnn2)c1	0	0	0	0	0
CN(c1cccc2cccnc12)S(=O)(=O)c1ccccc1	0	0	0	0	0
COc1ccc(S(=O)(=O)N(C)C(C)CCc2ccco2)cc1 (stereo not given)	0	0	0	0	0
CN1/C(=C\C=N\O)C(C)(C)c2ccccc21	0	0	0	0	0
CC(C)C(=O)Nc1ccc(NC(=S)NC(=O)c2ccc([N+](=O)[O-])cc2)cc1	0	0	0	0	42
COc1cccc(CN2C(=O)c3cccc(N)c3C2=O)c1	0	88	5.5	0	0
COC(=O)C1=C(C)NC(=O)/C1=C\c1cc(C)n(-c2cc(C)cc(C)c2)c1C	0	83	97	0	0
